pIC50: −log10 of the molar value. Calls of active or inactive are those of the source. The rule behind the calls is not given here.
How the values were obtained:
[1] = molecular target: NACHT, LRR and PYD domains-containing protein 3 (Mus musculus, UniProt Q8R4B8); assay: Inhibition of NLRP3 inflammasome activation in mouse J774.A1 cells assessed as reduction in LPS-stimulated IL-1beta level pretreated for 1 hr followed by nigericin treatment for 1 hr by ELISA; type: cell-based
In short: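 J774A.1 cells (DMEM, 10% FBS) primed with LPS 1 μg mL−1 for 5 h, compound 1 h, then nigericin 10 μM for 1 h. Supernatant IL-1β by ELISA; IC50 from three separate determinations.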

Colon [2] = assay: Anti-colitis activity against DSS-induced ulcerative colitis mouse model assessed as increase in crypt architecture in colon tissue at 10 mg/kg/day, po for 9 days by H and E staining based analysis; type: functional, organism-based; conditions: time 9.0 day
In short: (§1)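 H&E-stained colon sections (×20) scored for inflammatory cell infiltration, goblet cell depletion and crypt architecture. Samples were taken on day 9 from mice given 2.5% DSS water days 1–7 and daily intragastric SASP 10 mg kg−1.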

Mus musculus [3] = assay: Anti-colitis activity against DSS-induced ulcerative colitis mouse model assessed as increase in colon length at 10 mg/kg/day, po treated for 9 days; type: functional, organism-based; conditions: time 9.0 day
In short: (§2)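 DSS colitis: 2.5% DSS in drinking water days 1–7, water days 8–9. Salicylazosulfapyridine given daily by intragastric gavage, 10 mg kg−1. Body weight and fecal blood recorded daily; colon length measured at sacrifice on day 9.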

Mus musculus [4] = assay: Anti-colitis activity against DSS-induced ulcerative colitis mouse model assessed as decrease in hemafecia at 10 mg/kg/day, po treated for 9 days; type: functional, organism-based; conditions: time 9.0 day; in short: as §2
Colon [5] = assay: Anti-colitis activity against DSS-induced ulcerative colitis mouse model assessed as decrease in infiltration of inflammatory cells in colon tissue at 10 mg/kg/day, po for 9 days by H and E staining based analysis; type: functional, organism-based; conditions: time 9.0 day; in short: as §1
Mus musculus [6] = assay: Anti-colitis activity against DSS-induced ulcerative colitis mouse model assessed as increase in body weight at 10 mg/kg/day, po treated for 9 days; type: functional, organism-based; conditions: time 9.0 day; in short: as §2
Colon [7] = assay: Anti-colitis activity against DSS-induced ulcerative colitis mouse model assessed as increase in goblet cells in colon tissue at 10 mg/kg/day, po for 9 days by H and E staining based analysis; type: functional, organism-based; conditions: time 9.0 day; in short: as §1

Sequence of NACHT, LRR and PYD domains-containing protein 3 (Q8R4B8 whole entry, the tested form may be a part): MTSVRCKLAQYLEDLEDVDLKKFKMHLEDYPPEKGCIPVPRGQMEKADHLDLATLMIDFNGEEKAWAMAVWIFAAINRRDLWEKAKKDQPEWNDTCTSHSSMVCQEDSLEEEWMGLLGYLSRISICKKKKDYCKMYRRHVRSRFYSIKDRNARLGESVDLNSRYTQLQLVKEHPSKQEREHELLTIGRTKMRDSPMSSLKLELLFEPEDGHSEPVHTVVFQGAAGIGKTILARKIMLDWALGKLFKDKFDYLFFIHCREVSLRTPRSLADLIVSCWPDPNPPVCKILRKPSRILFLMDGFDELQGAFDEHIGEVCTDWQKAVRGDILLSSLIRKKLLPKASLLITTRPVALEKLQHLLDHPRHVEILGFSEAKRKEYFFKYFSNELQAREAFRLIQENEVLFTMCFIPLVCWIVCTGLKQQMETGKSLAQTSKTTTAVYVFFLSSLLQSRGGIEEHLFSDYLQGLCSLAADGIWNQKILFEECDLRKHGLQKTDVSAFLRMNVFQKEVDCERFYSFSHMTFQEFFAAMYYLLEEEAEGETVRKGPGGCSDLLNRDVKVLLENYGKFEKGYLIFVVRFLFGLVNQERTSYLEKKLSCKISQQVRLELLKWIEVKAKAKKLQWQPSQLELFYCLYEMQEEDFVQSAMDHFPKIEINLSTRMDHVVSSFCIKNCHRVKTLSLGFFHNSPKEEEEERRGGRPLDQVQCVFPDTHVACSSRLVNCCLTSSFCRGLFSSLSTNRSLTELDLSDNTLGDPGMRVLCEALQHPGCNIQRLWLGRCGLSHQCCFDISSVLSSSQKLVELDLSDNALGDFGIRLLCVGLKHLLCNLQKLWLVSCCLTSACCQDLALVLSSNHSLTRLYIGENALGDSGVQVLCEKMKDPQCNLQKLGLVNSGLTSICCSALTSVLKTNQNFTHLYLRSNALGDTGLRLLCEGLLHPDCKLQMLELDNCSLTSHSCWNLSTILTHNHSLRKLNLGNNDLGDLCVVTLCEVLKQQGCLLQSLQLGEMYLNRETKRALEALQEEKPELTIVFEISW

| Compound | pIC50 [1] | also measured |
| --- | --- | --- |
| CCOC(=O)CSc1ccc(C(=O)/C=C/c2cc(C)c(O)c(C)c2)cc1 | 5.31 |  |
| CNC(=O)CNC(=O)c1ccc(C(=O)/C=C/c2cc(C)c(O)c(C)c2)cc1 | 5.52 |  |
| COc1ccc(C(=O)/C=C/c2cc(C)c(O)c(C)c2)cc1 | 4.84 |  |
| CSc1ccc(C(=O)/C=C/c2cc(O)cc(O)c2)cc1 | 5.80 |  |
| Cc1cc(/C=C/C(=O)c2ccc(C(=O)NCC(=O)O)cc2)cc(C)c1O | < 4.30 |  |
| COC(=O)[C@H](Cc1ccccc1)NC(=O)c1ccc(C(=O)/C=C/c2cc(C)c(O)c(C)c2)cc1 | 5.96 |  |
| CCN(CC)C(=O)CNC(=O)c1ccc(C(=O)/C=C/c2cc(C)c(O)c(C)c2)cc1 | 5.23 |  |
| Cc1cc(/C=C/C(=O)c2ccc(C(=O)O)cc2)cc(C)c1O | < 4.30 |  |
| CCN(CC)C(=S)Sc1ccc(C(=O)/C=C/c2cc(C)c(O)c(C)c2)cc1 | 4.57 |  |
| COC(=O)C1(C(=O)Nc2ccc(C(=O)/C=C/c3cc(C)c(O)c(C)c3)cc2)CC1 | 5.52 |  |
| CCNC(=O)CNC(=O)c1ccc(C(=O)/C=C/c2cc(C)c(O)c(C)c2)cc1 | 5.40 |  |
| Cc1cc(/C=C/C(=O)c2ccc(NC(=O)CCN(C)C)cc2)cc(C)c1O | 5.22 |  |
| Cc1cc(/C=C/C(=O)c2ccc3c(c2)COC32CNC2)cc(C)c1O | 5.28 |  |
| CCN(CC)C(=S)SCCC(=O)Nc1ccc(C(=O)/C=C/c2cc(C)c(O)c(C)c2)cc1 | 5.42 |  |
| COC(=O)CNC(=O)c1ccc(C(=O)/C=C/c2cc(C)c(O)c(C)c2)cc1 | 5.97 |  |
| CSc1ccc(C(=O)/C=C/c2cc(C)c(O)c(C)c2)cc1 | 5.44 |  |
| CCOC(=O)c1ccc(C(=O)/C=C/c2cc(C)c(O)c(C)c2)cc1 | 5.08 |  |
| Cc1cc(/C=C/C(=O)c2ccc(C(=O)N[C@@H](Cc3ccccc3)C(=O)O)cc2)cc(C)c1O | 5.47 |  |
| Cc1cc(/C=C/C(=O)c2ccc(C(=O)NCC(=O)Nc3ccccc3)cc2)cc(C)c1O | < 4.30 |  |
| O=C(O)c1cc(/N=N/c2ccc(S(=O)(=O)Nc3ccccn3)cc2)ccc1O |  | Activity (Colon [2]): Active; Activity (Mus musculus [3]): Active; Activity (Mus musculus [4]): inactive; Activity (Colon [5]): Active; Activity (Mus musculus [6]): inactive; Activity (Colon [7]): Active |
| Cc1cc(/C=C/C(=O)c2ccc(C(=O)NCC(=O)N(C)C)cc2)cc(C)c1O | 5.22 |  |

Source: ChEMBL document CHEMBL5357044, “Discovery of a dual-acting inhibitor of interleukin-1β and STATs for the treatment of inflammatory bowel disease” (RSC Med Chem, 2024)
